The values that follow come from paper PMC4096040 (The Journal of endocrinology, 2012).

Data set [1] deals with INS-1 cells. Kind of data set: JC-1 Mitochondrial Membrane Potential Assay. As to conditions: 18.25 μM t-BHP alone, 48 h, Fig. 2C. It counts as cell-based.
The subject of data set [2] is INS-1 cells. Kind of data set: Mitochondrial cytochrome c release. As to conditions: 18.25 μM t-BHP alone, 72 h, Fig. 4A. In kind it is cell-based. The method in brief:
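INS-1 cells (100 000/well) were left untreated, given 18.25 μM t-BHP alone, or given t-BHP with 10 μM test compound for 72 h. They were processed according to the kit protocol, with cytochrome c labelled by FITC and nuclei by DAPI. Fluorescence microscopy followed, scoring loss of green signal as cytochrome c release.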

For data set [3], the system named is INS-1 cells. Kind of data set: Pan caspase activity. Particulars: 18.25 μM t-BHP alone, compared with the control group, Fig. 4C. It counts as cell-based.
The subject of data set [4] is diaminopeptidyl peptidase-4 (DPP4). As to conditions: removal of the N-terminal two amino acids; ref Lovshin & Drucker 2009; cited from earlier work.
The subject of data set [5] is NEP 24.11, known as neprilysin. Particulars: products include GLP1(28–36)amide; ref Hupe-Sodmann et al. 1995; cited from earlier work.

For the compound `CC(C)(C)OO` [t-BHP, tert-butyl hydro-peroxide], in the data set on INS-1 cells [1], the “mitochondrial potential, stressor alone” value is reported as “loss of mitochondrial potential”. The “cytochrome c release, stressor alone” value in the data set with INS-1 cells [2] is on record as “stimulated cytochrome c release”. Also, the “caspase activity, stressor alone” value in the data set on INS-1 cells [3] is on record as “significant increase in caspase-3 activity”.

For the compound “GLP1(7–36)amide: 30 amino acid insulinotropic form of GLP1, known GLP1 receptor agonist”, in data set [4], the “T1/2 of modification to GLP1(9–36)amide by DPP4” value was 1 to 2 min. Besides, in data set [5], the “cleavage by NEP 24.11” value is “cleaves GLP1(7–36)amide into several smaller peptides”.
